The source of these data is ChEMBL document CHEMBL1135466, “Potent antimalarial febrifugine analogues against the plasmodium malaria parasite” (J Med Chem, 2002).

Test [1] is described as follows: In vitro antimalarial activity against the Plasmodium falciparum FCR3. It is filed as functional.
Test [2] relates to Plasmodium berghei. Briefly: (§1) In vivo antimalarial activity against Plasmodium berghei infected mice (Mus musculus). It is filed as functional. In outline: (§2)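 Infected mice were dosed, and activity is reported as the doses giving 50% and 90% effect (ED50 and ED90), in µmol/kg.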
Test [3] relates to FM3A. Briefly: Selectivity ratio of cytotoxicity against FM3A cells to antimalarial activity against Plasmodium falciparum FCR3. It is filed as functional, Mus musculus.
Test [4] relates to FM3A. Kind of test: In vitro cytotoxicity against mouse mammary FM3A cells. It is filed as cell-based.
Test [5] has as its system Plasmodium berghei. The description is as §1. It is filed as functional. In outline:
as §2
This is another data set of the same source.

As usually defined, the EC50 is the concentration needed to bring the measured effect to its halfway point. Read a high EC50 as a less potent agent. In test [1], `C[C@@H]1CC[C@H]2[C@@H](C)C(=O)O[C@@H]3O[C@@]4(C)CC[C@@H]1[C@]32OO4` [ARTEMISININ] gave an EC50 of 10 nM. The compound further yielded an ED90 in the test with Plasmodium berghei [2] of 46 µM/kg. Moreover, the Selectivity with FM3A [3] was 1000.
Turning to `COCO[C@H]1CCCN2CO[C@H](Cn3cnc4ccccc4c3=O)C[C@H]12`, the EC50 in the test with FM3A [4] stood at 2500 nM; in test [1], 8.6 nM. The Selectivity in the test on FM3A [3] was 291.
In the same order, the values of `O=C(CC1NCCC[C@@H]1O)Cn1ccc2ccccc2c1=O` (some centres undefined) are above 16000 nM, 500 nM and above 32.
The like results for `CC1(C)[C@@H](n2cnc3ccccc3c2=O)C=C[C@@H]2[C@@H](O)CCCN21` were, in that order, above 32000 nM, 4800 nM and above 7.
What is called ED50 is the dose at which the effect has come halfway, by size or by number of responders. High values mean weaker potency, low ones greater potency. Compound `CCN(CC)CCCC(C)Nc1ccnc2cc(Cl)ccc12` (centres undefined) [CHLOROQUINE] returned an EC50 in test [1] of 18 nM. In addition, in the test on Plasmodium berghei [2], the ED50 was 4.7 µmol/kg and the ED90 turned out to be 9.4 µM/kg.
Consider `O=c1c2ccccc2ccn1CC1(O)CC2NCCC[C@@H]2O1` (some centres undefined), for which the EC50 with FM3A [4] was above 6300 nM; in test [1] it was 2100 nM. The Selectivity in the test on FM3A [3] is above 3.
In the same order, the values of `CC1(C)[C@@H](n2cnc3ccccc3c2=O)CC[C@@H]2[C@@H](O)CCCN21` are above 22000 nM, 830 nM and above 27.
In the same order, the values of `CC1(C)[C@@H](N2CNc3ccccc3C2=O)[C@@H](O)C[C@@H]2[C@@H](O)CCCN21` are above 16000 nM, 420 nM and above 38.
The like results for `O=c1ccncn1CC1(O)CC2NCCC[C@@H]2O1` (some centres undefined) were, in that order, 7000 nM, 40 nM and 175.
Regarding `CC1(C)[C@@H](n2cnc3ccccc3c2=O)[C@@H](O)C[C@@H]2[C@@H](O)CCCN21`, the EC50 in the test on FM3A [4] was found to be 2800 nM; in test [1] it was 400 nM. Also, the Selectivity in the test on FM3A [3] was 70.
In the same order, the values of `CC1(C)[C@@H](n2cnc3ccccc3c2=O)[C@H](O)C[C@@H]2[C@@H](O)CCCN21` are 85000 nM, 300 nM and 283.
`CC(=O)O[C@H]1CCCN2[C@H]1CC(=O)[C@@H](n1cnc3ccccc3c1=O)C2(C)C`: the half-maximal effective concentration (EC50) in the test with FM3A [4] was 7000 nM; in test [1], 19 nM. The Selectivity in the test on FM3A [3] came out at 368.
As for `CCOC(=O)N1CCC[C@H](O)C1CC(=O)Cn1cnc2ccccc2c1=O` (some centres undefined), the EC50 with FM3A [4] is above 17000 nM; in test [1], 4800 nM. For the same compound, the Selectivity in the test on FM3A [3] is listed as above 3.5.
Compound `O=C(CC1NCCCC1=O)Cn1cnc2ccccc2c1=O` (centres undefined) returned an EC50 in the test on FM3A [4] of 10000 nM. The midpoint of the response in test [1], the EC50, lay at 20 nM. Besides, in the test with Plasmodium berghei [2], the ED50 stood at 1.3 µmol/kg and the ED90 came out at 6.2 µM/kg. In addition, in the test on FM3A [3], the Selectivity is on record as 500.
Regarding `CC1(C)[C@H](n2cnc3ccccc3c2=O)[C@@H](O)C[C@H]2[C@@H](O)CCCN21`, the EC50 with FM3A [4] is above 100000 nM; in test [1], 3400 nM. Also, the Selectivity in the test with FM3A [3] was above 28.
In the same order, the values of `CNc1ccccc1C(=O)NC1[C@@H](O)C[C@@H]2[C@@H](O)CCCN2C1(C)C` (some centres undefined) are above 17000 nM, 600 nM and above 28.
In the same order, the values of `CC(=O)O[C@H]1CCCN(C(C)=O)C1CC(=O)Cn1cnc2ccccc2c1=O` (some centres undefined) are above 29000 nM, 910 nM and above 32.
The like results for `COC1=C[C@@H]2[C@@H](O)CCCN2C(C)(C)[C@H]1n1cnc2ccccc2c1=O` were, in that order, above 66000 nM, 1300 nM and above 51.
On to `O=c1c2ccccc2ncn1C[C@@H](O)CC1NCCC[C@@H]1O` (some centres undefined), for which a half-maximal response in test [1] (EC50) required 20 nM. For the same compound, in the test with Plasmodium berghei [2], the ED50 stood at 2.9 µmol/kg and the ED90 worked out at 22 µM/kg. For the same compound, in the test on FM3A [3], the Selectivity is 750.
`CC1(C)[C@@H](n2cnc3ccccc3c2=O)C(=O)C[C@@H]2[C@@H](O)CCCN21` registered an EC50 in test [1] of 1.6 nM. In the test with FM3A [3], the Selectivity turned out to be 238.
Turning to `CC(=O)O[C@H]1CCCN2[C@H]1C[C@@H](O)[C@@H](n1cnc3ccccc3c1=O)C2(C)C`, the concentration giving a half-maximal response (EC50) is above 11000 nM in the test with FM3A [4] and 400 nM in test [1]. In the test with FM3A [3], the Selectivity is given as above 28.
As for `O=c1c2ccccc2ncn1CC1(O)C[C@@H]2NCCC[C@@H]2O1` (some centres undefined) [ISOFEBRIFUGINE], the EC50 in test [1] was found to be 3.4 nM. Moreover, in the test with Plasmodium berghei [2], the ED50 came to 211 µmol/kg and the ED90 was above 267 µM/kg. Also, in the test with FM3A [3], the Selectivity is reported as 53.
`CC1(C)[C@H](n2cnc3ccccc3c2=O)C(=O)C[C@H]2[C@@H](O)CCCN21` displayed a half-maximal effective concentration (EC50) in test [1] of 2.8 nM. Also, the Selectivity in the test with FM3A [3] is 857.
Regarding `CC(=O)O[C@H]1CCCN2[C@@H]1CC(=O)[C@H](n1cnc3ccccc3c1=O)C2(C)C`, the results for the EC50 (with FM3A [4]; in test [1]) were 1300 nM and 3.6 nM, respectively. Moreover, in the test on FM3A [3], the Selectivity amounted to 361.
In test [1], `O=C(C[C@@H]1NCCC[C@H]1O)Cn1cnc2ccccc2c1=O` [FEBRIFUGINE] showed an EC50 of 700 nM. In the test on Plasmodium berghei [2], the 50% effective dose (ED50) was determined as 1 µmol/kg and the ED90 was found to be 5 µM/kg. The Selectivity with FM3A [3] stood at 243.
Turning to `CC1(C)[C@H](n2cnc3ccccc3c2=O)[C@H](O)C[C@H]2[C@@H](O)CCCN21`, the EC50 in the test with FM3A [4] is above 24000 nM; in test [1], 800 nM. In the test on FM3A [3], the Selectivity is above 30.
Turning to `O=c1c2ccccc2ncn1C[C@@H]1C[C@@H]2[C@@H](O)CCCN2CO1`, in the test with FM3A [4], the EC50 amounted to 3800 nM. Besides, the ED50 in the test with Plasmodium berghei [5] was above 180 µmol/kg; in the test on Plasmodium berghei [2] it was 82 µmol/kg. Besides, in the test on FM3A [3], the Selectivity stood at 1027.
With `CC1(C)[C@@H](n2cnc3ccccc3c2=O)C(=O)C[C@@H]2[C@@H](O)CCC[N+]21[O-]` (some centres undefined), the EC50 in the test with FM3A [4] was above 29000 nM; in test [1], 100 nM. Besides, the Selectivity in the test on FM3A [3] is above 290.
The like results for `O=c1c2ccccc2ncn1C[C@@H]1C[C@@H]2[C@H](O)CCCN2CO1` were, in that order, above 25000 nM, 840 nM and above 30.
On to `O=C(CC1NCCC[C@@H]1O)Cn1cnccc1=O` (some centres undefined), for which, in the test on FM3A [4], the EC50 was above 19000 nM. Besides, the Selectivity in the test on FM3A [3] was above 32.
For the compound `CC1(C)[C@@H](n2cnc3ccccc3c2=O)C(=O)C[C@@H]2C(=O)CCCN21`, the results for the EC50 (in the test with FM3A [4]; in test [1]) were 5900 nM and 1.9 nM, respectively. Besides, the Selectivity in the test with FM3A [3] is listed as above 3105.
The like results for `CC(=O)O[C@H]1CCCN2[C@H]1C[C@@H](OC(C)=O)[C@@H](n1cnc3ccccc3c1=O)C2(C)C` were, in that order, above 21000 nM, 7000 nM and above 3.
